In brackets after ≈: the same amount, converted by molar mass. Activity calls are given as the source filed them. The calls are words filed in the database; no cut-off is given here.
Legend:
Escherichia coli [1] = assay: Antimicrobial activity against Escherichia coli at 1 ug; format: functional, organism-based
Procedure, shortened: (§1)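 Direct bioautography: each compound is spotted onto TLC plates and the solvent evaporated. The test organism is then grown directly on the plate. Growth inhibition is scored at the spot as active (+) or very active (++). Where a number is given, it is the radius in mm of the inhibition zone around the spot.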

Micrococcus luteus [2] = assay: Antimicrobial activity against Micrococcus luteus at 10 ug; format: functional, organism-based; procedure, shortened: as §1
Bacillus subtilis [3] = assay: Antimicrobial activity against Bacillus subtilis at 10 ug; format: functional, organism-based; procedure, shortened: as §1
Escherichia coli [4] = assay: Antimicrobial activity against Escherichia coli at 0.1 ug; format: functional, organism-based; procedure, shortened: as §1
Penicillium oxalicum [5] = assay: Antimicrobial activity against Penicillium oxalicum at 5 ug; format: functional; settings: read-out: IZ; procedure, shortened: as §1
Penicillium oxalicum [6] = assay: Antimicrobial activity against Penicillium oxalicum at 0.1 ug; format: functional; settings: for zone of inhibition at 0.1 µg/disc: read-out: IZ; procedure, shortened: as §1
[7] = Inhibition of PKC
Escherichia coli [8] = assay: Antimicrobial activity against Escherichia coli at 5 ug; format: functional, organism-based; procedure, shortened: as §1
Escherichia coli [9] = assay: Antimicrobial activity against Escherichia coli at 10 ug; format: functional, organism-based; procedure, shortened: as §1
Monocyte [10] = assay: Inhibition of LPS-stimulated IL1 production in human monocytes; format: functional, cell-based
Monocyte [11] = assay: Inhibition of IL1 biosynthesis in human monocytes; format: functional, cell-based
Bacillus subtilis [12] = assay: Antimicrobial activity against Bacillus subtilis at 1 ug; format: functional, organism-based; procedure, shortened: as §1
Penicillium oxalicum [13] = assay: Antimicrobial activity against Penicillium oxalicum at 0.01 ug; format: functional; procedure, shortened: as §1
Micrococcus luteus [14] = assay: Antimicrobial activity against Micrococcus luteus at 1 ug; format: functional, organism-based; procedure, shortened: as §1
Penicillium oxalicum [15] = assay: Antimicrobial activity against Penicillium oxalicum at 1 ug; format: functional; settings: for zone of inhibition at 1 µg/disc: read-out: IZ; procedure, shortened: as §1
Penicillium oxalicum [16] = assay: Antimicrobial activity against Penicillium oxalicum at 10 ug; format: functional; settings: read-out: IZ; procedure, shortened: as §1
[17] = Inhibition of TK assessed as residual activity at 200 ug/ml
Procedure, shortened: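 The enzyme was tyrosine kinase p56lck, with test compounds at 200 μg/mL. The read-out is the remaining enzyme activity.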

Micrococcus luteus [18] = assay: Antimicrobial activity against Micrococcus luteus at 5 ug; format: functional, organism-based; procedure, shortened: as §1
Bacillus subtilis [19] = assay: Antimicrobial activity against Bacillus subtilis at 5 ug; format: functional, organism-based; procedure, shortened: as §1
[20] = Selectivity index, ratio of IC50 for human KB cells to IC50 for Plasmodium falciparum D6; format: toxicity, cell-based; settings: KB cells versus Plasmodium falciparum D6, read-out: Ratio IC50
Procedure, shortened: (§2)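 Plasmodium falciparum clones were assayed in vitro: D6 (chloroquine-sensitive) and W2 (chloroquine-resistant). IC50 is in μg/mL. The selectivity index is the ratio of the antimalarial to the cytotoxic activity.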

KB [21] = assay: Cytotoxicity against human KB cells; format: functional; settings: read-out: ED50 (the source's name)
[22] = Selectivity index, ratio of IC50 for human KB cells to IC50 for Plasmodium falciparum W2; format: toxicity, cell-based; settings: KB cells versus Plasmodium falciparum W2, read-out: Ratio IC50; procedure, shortened: as §2
Plasmodium falciparum [23] = assay: Antimalarial activity against chloroquine-sensitive Plasmodium falciparum D6; format: functional, organism-based
Procedure, shortened: (§3)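 In vitro growth inhibition of Plasmodium falciparum clones D6 (chloroquine-sensitive) and W2 (chloroquine-resistant); IC50 reported in μg/mL.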

Plasmodium falciparum [24] = assay: Antimalarial activity against chloroquine-resistant Plasmodium falciparum W2; format: functional, organism-based; procedure, shortened: as §3
Micrococcus luteus [25] = assay: Antimicrobial activity against Micrococcus luteus at 0.1 ug; format: functional, organism-based; procedure, shortened: as §1
KB [26] = assay: Cytotoxicity against vinblastine-resistant human KB cells; format: functional; settings: read-out: ED50 (the source's name)
Procedure, shortened: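 The vinblastine-resistant KB-V1 line was tested both with and without added vinblastine in the cultured tumour-cell cytotoxicity panel. Results are reported as ED50.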

[27] = target: Human immunodeficiency virus type 1 reverse transcriptase (Human immunodeficiency virus 1, UniProt Q72547); assay: Inhibition of HIV1 RT at 200 uM
Procedure, shortened: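 HIV-1 reverse transcriptase inhibition was measured in an ELISA-based system.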

ZR-75-1 = assay: Cytotoxicity against human ZR-75-1 cells; format: functional; settings: read-out: ED50 (the source's name)
LNCaP = assay: Cytotoxicity against human LNCAP cells; format: functional; settings: read-out: ED50 (the source's name)
KB [28] = assay: Cytotoxicity against vinblastine-sensitive human KB cells; format: functional; settings: read-out: ED50 (the source's name)
Lu1 = assay: Cytotoxicity against human Lu1 cells; format: functional; settings: read-out: ED50 (the source's name)
Bacillus subtilis [29] = assay: Antimicrobial activity against Bacillus subtilis at 0.1 ug; format: functional, organism-based; procedure, shortened: as §1
HT-1080 = assay: Cytotoxicity against human HT1080 cells; format: functional; settings: read-out: ED50 (the source's name)
Plasmodium falciparum [30] = assay: Antimalarial activity against chloroquine-sensitive Plasmodium falciparum D6 at 10 ug/ml; format: functional
[31] = Cytotoxicity against human U373 cells; format: functional, U-373MG ATCC; settings: U373 MG, read-out: ED50 (the source's name)
[32] = Cytotoxicity against human BCA1 cells; format: functional; settings: read-out: ED50 (the source's name)
[33] = Cytotoxicity against human Col1 cells; format: functional; settings: read-out: ED50 (the source's name)
A-431 = assay: Cytotoxicity against human A431 cells; format: functional; settings: read-out: ED50 (the source's name)
P388 = assay: Cytotoxicity against mouse P388 cells; format: functional; settings: read-out: ED50 (the source's name)
[34] = Cytotoxicity against human MEL-2 cells; format: functional; settings: MEL2, read-out: ED50 (the source's name)

Structure (SMILES)	Activity (Escherichia coli [1])	Activity (Micrococcus luteus [2])	Activity (Bacillus subtilis [3])	Activity (Escherichia coli [4])	zone of inhibition at 5 µg/disc (Penicillium oxalicum [5]) [mm]	Activity (Escherichia coli [8])	Activity (Escherichia coli [9])	Activity (Bacillus subtilis [12])	Activity (Micrococcus luteus [14])	zone of inhibition at 1 µg/disc (Penicillium oxalicum [15]) [mm]	zone of inhibition at 10 µg/disc (Penicillium oxalicum [16]) [mm]	Activity [17] [%]	Activity (Micrococcus luteus [18])	Activity (Bacillus subtilis [19])	selectivity ratio [20]	EC50 (KB [21]) [µg/mL]	IC50 (Plasmodium falciparum [23]) [µg/mL]	IC50 (Plasmodium falciparum [24]) [µg/mL]	EC50 (KB [26]) [µg/mL]	EC50 (ZR-75-1) [µg/mL]	other results
CCC(CCC(=O)C(Br)=C(Br)Br)OC(C)=O (centres undefined)	inactive	inactive	Active	inactive	9	Active	Active	inactive	inactive	6	8	31.7	inactive	Active	–	–	–	–	–	–	Activity (Penicillium oxalicum [6]): inactive; IC50 [7]: ≥ 200 µM; IC50 (Monocyte [10]): 2 µM; IC50 (Monocyte [11]): 2 µM; Activity (Penicillium oxalicum [13]): inactive
C[C@@H]1CC[C@H]2[C@@H](C)C(=O)O[C@@H]3O[C@@]4(C)CC[C@@H]1[C@]32OO4 [ARTEMISININ]	–	–	–	–	–	–	–	–	–	–	–	–	–	–	> 18200	> 20	0.001 (≈ 0.00354 µM)	0.006 (≈ 0.0213 µM)	–	–	selectivity ratio [22]: > 3280
CCC[C@@H](OC(C)=O)C1=C(Br)C(=C(Br)Br)OC1=O	inactive	Active	Active	inactive	14	Active	Active	Active	Active	10	12	1.9	Active	Active	< 1	0.3 (≈ 0.671 µM)	2.2 (≈ 4.92 µM)	9.1 (≈ 20.4 µM)	3.5 (≈ 7.83 µM)	< 0.1	Activity (Micrococcus luteus [25]): Active; IC50 [27]: 700 µM; selectivity ratio [22]: < 1; EC50 (LNCaP): 2.1 µg/mL (≈ 4.7 µM); zone of inhibition at 0.1 µg/disc (Penicillium oxalicum [6]): 6 mm; zone of inhibition at 0.01 µg/disc (Penicillium oxalicum [13]; read-out: IZ): 3 mm; EC50 (KB [28]): 0.5 µg/mL (≈ 1.12 µM); EC50 (Lu1): 1.1 µg/mL (≈ 2.46 µM)
CCC[C@@H](O)C1=C(Br)/C(=C/Cl)OC1=O	Active	Active	Active	Active	18	Active	Active	Active	Active	14	22	1.9	Active	Active	< 1	0.4 (≈ 1.42 µM)	5.9 (≈ 21 µM)	> 10	1.4 (≈ 4.97 µM)	0.4 (≈ 1.42 µM)	Activity (Micrococcus luteus [25]): inactive; IC50 [27]: 700 µM; EC50 (LNCaP): 3 µg/mL (≈ 10.7 µM); zone of inhibition at 0.1 µg/disc (Penicillium oxalicum [6]): 6 mm; EC50 (KB [28]): 1.2 µg/mL (≈ 4.26 µM); EC50 (Lu1): 1 µg/mL (≈ 3.55 µM); Activity (Bacillus subtilis [29]): inactive
CCCCCCC(=O)C(Br)=C(Br)Br	inactive	Active	inactive	inactive	5	inactive	inactive	inactive	inactive	–	10	–	Active	inactive	–	> 20	–	–	> 20	> 20	EC50 (HT-1080): > 20 µg/mL; EC50 (LNCaP): > 20 µg/mL; IC50 [7]: ≥ 200 µM; Activity (Plasmodium falciparum [30]): >50%; EC50 [31]: > 20 µg/mL; EC50 [32]: > 20 µg/mL; EC50 [33]: > 20 µg/mL; EC50 (A-431): > 20 µg/mL; EC50 (KB [28]): > 20 µg/mL; Activity (Penicillium oxalicum [15]): inactive; EC50 (P388): > 5 µg/mL; EC50 [34]: > 20 µg/mL; EC50 (Lu1): > 20 µg/mL
CCC[C@@H](O)C1=C(Br)/C(=C/I)OC1=O	Active	Active	Active	inactive	18	Active	Active	inactive	Active	12	20	4.2	Active	Active	< 1	0.4 (≈ 1.07 µM)	6.8 (≈ 18.2 µM)	> 10	0.3 (≈ 0.804 µM)	0.3 (≈ 0.804 µM)	Activity (Micrococcus luteus [25]): inactive; IC50 [27]: 700 µM; EC50 (LNCaP): < 0.1 µg/mL; zone of inhibition at 0.1 µg/disc (Penicillium oxalicum [6]): 4 mm; EC50 (KB [28]): 4.1 µg/mL (≈ 11 µM); EC50 (Lu1): 1.3 µg/mL (≈ 3.49 µM); Activity (Bacillus subtilis [29]): inactive
